Test system: U2OS
Experiment: Multiplex assay against U2OS
Type: toxicity, cell-based
Details: human
Outline: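 Live cells carried four stains from seeding: Hoechst33342, BioTracker Green Microtubule Cytoskeleton Dye, MitoTracker Red and Annexin V Alexa Fluor 680. They were imaged on a CQ1 microscope at 37°C and 5% CO2 after compound addition. Using CellPathfinder machine-learning gating, cells were split into Hoechst high-intensity objects or normal cells, normal cells into healthy, pyknosed or fragmented nuclei, and pyknosed cells into mitotic or apoptotic; tubulin, mitochondrial-mass and membrane-permeability phenotypes are per cents of healthy-nucleus cells.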

[1] = 12 h, 1 µM, compound concentration 1 uM, replicate 1
[2] = 12 h, 1 µM, compound concentration 1 uM, replicate 2
[3] = 12 h, 10 µM, compound concentration 10 uM, replicate 1
[4] = 12 h, 10 µM, compound concentration 10 uM, replicate 2
[5] = 24 h, 1 µM, compound concentration 1 uM, replicate 1
[6] = 24 h, 1 µM, compound concentration 1 uM, replicate 2
[7] = 24 h, 10 µM, compound concentration 10 uM, replicate 1
[8] = 24 h, 10 µM, compound concentration 10 uM, replicate 2
[9] = 48 h, 1 µM, compound concentration 1 uM, replicate 1
[10] = 48 h, 1 µM, compound concentration 1 uM, replicate 2
[11] = 48 h, 10 µM, compound concentration 10 uM, replicate 1
[12] = 48 h, 10 µM, compound concentration 10 uM, replicate 2

Oc1c(CN2CCN(c3ccccn3)CC2)cc(Cl)c2cccnc12
Population Apoptotic (%) [1]: 95%
Population Fragmented Nuclei (%) [1]: 24%
Population Healthy Nuclei (%) [1]: 64%
Population Hoechst High Intensity Objects (%) [1]: 1%
Population Membrane Permeable-Phenotype (%) [1]: 3%
Population Mitochondria Different-Phenotype (%) [1]: 1%
Population Mitotic Cells (%) [1]: 4%
Population Normal (%) [1]: 98%
Population Pyknosed Nuclei (%) [1]: 10%
Population Tubulin-Different-Phenotype (%) [1]: 2%
Total Cell Count [1]: 237
Population Apoptotic (%) [2]: 100%
Population Fragmented Nuclei (%) [2]: 16%
Population Healthy Nuclei (%) [2]: 78%
Population Membrane Permeable-Phenotype (%) [2]: 13%
Population Mitochondria Different-Phenotype (%) [2]: 4%
Population Mitotic Cells (%) [2]: 0%
Population Pyknosed Nuclei (%) [2]: 5%
Population Tubulin-Different-Phenotype (%) [2]: 8%
Total Cell Count [2]: 93
Population Apoptotic (%) [3]: 84%
Population Fragmented Nuclei (%) [3]: 31%
Population Healthy Nuclei (%) [3]: 56%
Population Hoechst High Intensity Objects (%) [3]: 2%
Population Membrane Permeable-Phenotype (%) [3]: 12%
Population Mitochondria Different-Phenotype (%) [3]: 28%
Population Mitotic Cells (%) [3]: 15%
Population Normal (%) [3]: 97%
Population Pyknosed Nuclei (%) [3]: 11%
Population Tubulin-Different-Phenotype (%) [3]: 8%
Total Cell Count [3]: 229
Population Apoptotic (%) [4]: 87%
Population Fragmented Nuclei (%) [4]: 18%
Population Healthy Nuclei (%) [4]: 68%
Population Hoechst High Intensity Objects (%) [4]: 1%
Population Membrane Permeable-Phenotype (%) [4]: 6%
Population Mitochondria Different-Phenotype (%) [4]: 35%
Population Mitotic Cells (%) [4]: 12%
Population Normal (%) [4]: 98%
Population Pyknosed Nuclei (%) [4]: 13%
Population Tubulin-Different-Phenotype (%) [4]: 11%
Total Cell Count [4]: 118
Population Apoptotic (%) [5]: 88%
Population Fragmented Nuclei (%) [5]: 29%
Population Healthy Nuclei (%) [5]: 64%
Population Hoechst High Intensity Objects (%) [5]: 1%
Population Membrane Permeable-Phenotype (%) [5]: 3%
Population Mitochondria Different-Phenotype (%) [5]: 2%
Population Mitotic Cells (%) [5]: 11%
Population Normal (%) [5]: 98%
Population Pyknosed Nuclei (%) [5]: 6%
Population Tubulin-Different-Phenotype (%) [5]: 2%
Total Cell Count [5]: 270
Population Apoptotic (%) [6]: 100%
Population Fragmented Nuclei (%) [6]: 7%
Population Healthy Nuclei (%) [6]: 87%
Population Membrane Permeable-Phenotype (%) [6]: 9%
Population Mitochondria Different-Phenotype (%) [6]: 3%
Population Mitotic Cells (%) [6]: 0%
Population Pyknosed Nuclei (%) [6]: 5%
Population Tubulin-Different-Phenotype (%) [6]: 7%
Total Cell Count [6]: 97
Population Apoptotic (%) [7]: 90%
Population Fragmented Nuclei (%) [7]: 27%
Population Healthy Nuclei (%) [7]: 63%
Population Hoechst High Intensity Objects (%) [7]: 4%
Population Membrane Permeable-Phenotype (%) [7]: 10%
Population Mitochondria Different-Phenotype (%) [7]: 14%
Population Mitotic Cells (%) [7]: 9%
Population Normal (%) [7]: 95%
Population Pyknosed Nuclei (%) [7]: 9%
Population Tubulin-Different-Phenotype (%) [7]: 7%
Total Cell Count [7]: 238
Population Apoptotic (%) [8]: 100%
Population Fragmented Nuclei (%) [8]: 29%
Population Healthy Nuclei (%) [8]: 58%
Population Hoechst High Intensity Objects (%) [8]: 3%
Population Membrane Permeable-Phenotype (%) [8]: 9%
Population Mitochondria Different-Phenotype (%) [8]: 40%
Population Mitotic Cells (%) [8]: 0%
Population Normal (%) [8]: 96%
Population Pyknosed Nuclei (%) [8]: 12%
Population Tubulin-Different-Phenotype (%) [8]: 6%
Total Cell Count [8]: 127
Population Apoptotic (%) [9]: 94%
Population Fragmented Nuclei (%) [9]: 25%
Population Healthy Nuclei (%) [9]: 67%
Population Hoechst High Intensity Objects (%) [9]: 3%
Population Membrane Permeable-Phenotype (%) [9]: 6%
Population Mitochondria Different-Phenotype (%) [9]: 3%
Population Mitotic Cells (%) [9]: 5%
Population Normal (%) [9]: 96%
Population Pyknosed Nuclei (%) [9]: 7%
Population Tubulin-Different-Phenotype (%) [9]: 3%
Total Cell Count [9]: 276
Population Apoptotic (%) [10]: 87%
Population Fragmented Nuclei (%) [10]: 14%
Population Healthy Nuclei (%) [10]: 77%
Population Hoechst High Intensity Objects (%) [10]: 1%
Population Membrane Permeable-Phenotype (%) [10]: 7%
Population Mitochondria Different-Phenotype (%) [10]: 1%
Population Mitotic Cells (%) [10]: 12%
Population Normal (%) [10]: 98%
Population Tubulin-Different-Phenotype (%) [10]: 5%
Total Cell Count [10]: 111
Population Apoptotic (%) [11]: 96%
Population Fragmented Nuclei (%) [11]: 32%
Population Healthy Nuclei (%) [11]: 57%
Population Hoechst High Intensity Objects (%) [11]: 2%
Population Membrane Permeable-Phenotype (%) [11]: 11%
Population Mitochondria Different-Phenotype (%) [11]: 19%
Population Mitotic Cells (%) [11]: 3%
Population Normal (%) [11]: 97%
Population Pyknosed Nuclei (%) [11]: 10%
Population Tubulin-Different-Phenotype (%) [11]: 7%
Total Cell Count [11]: 275
Population Apoptotic (%) [12]: 100%
Population Fragmented Nuclei (%) [12]: 38%
Population Healthy Nuclei (%) [12]: 42%
Population Hoechst High Intensity Objects (%) [12]: 4%
Population Membrane Permeable-Phenotype (%) [12]: 12%
Population Mitochondria Different-Phenotype (%) [12]: 41%
Population Mitotic Cells (%) [12]: 0%
Population Normal (%) [12]: 95%
Population Pyknosed Nuclei (%) [12]: 19%
Population Tubulin-Different-Phenotype (%) [12]: 8%
Total Cell Count [12]: 144

Cc1ccccc1C(=O)Nc1ccc(C(=O)N2CCCC(N(C)C)c3ccccc32)cc1.Cl (stereo unspecified)
Population Apoptotic (%) [1]: 91%
Population Fragmented Nuclei (%) [1]: 20%
Population Healthy Nuclei (%) [1]: 70%
Population Hoechst High Intensity Objects (%) [1]: 1%
Population Membrane Permeable-Phenotype (%) [1]: 5%
Population Mitochondria Different-Phenotype (%) [1]: 3%
Population Mitotic Cells (%) [1]: 8%
Population Normal (%) [1]: 98%
Population Pyknosed Nuclei (%) [1]: 8%
Population Tubulin-Different-Phenotype (%) [1]: 4%
Total Cell Count [1]: 282
Population Apoptotic (%) [2]: 77%
Population Fragmented Nuclei (%) [2]: 14%
Population Healthy Nuclei (%) [2]: 79%
Population Membrane Permeable-Phenotype (%) [2]: 4%
Population Mitochondria Different-Phenotype (%) [2]: 5%
Population Mitotic Cells (%) [2]: 22%
Population Pyknosed Nuclei (%) [2]: 5%
Population Tubulin-Different-Phenotype (%) [2]: 1%
Total Cell Count [2]: 157
Population Apoptotic (%) [3]: 59%
Population Fragmented Nuclei (%) [3]: 18%
Population Healthy Nuclei (%) [3]: 55%
Population Hoechst High Intensity Objects (%) [3]: 4%
Population Membrane Permeable-Phenotype (%) [3]: 14%
Population Mitochondria Different-Phenotype (%) [3]: 11%
Population Mitotic Cells (%) [3]: 40%
Population Normal (%) [3]: 95%
Population Pyknosed Nuclei (%) [3]: 25%
Population Tubulin-Different-Phenotype (%) [3]: 8%
Total Cell Count [3]: 213
Population Apoptotic (%) [4]: 56%
Population Healthy Nuclei (%) [4]: 62%
Population Hoechst High Intensity Objects (%) [4]: 1%
Population Membrane Permeable-Phenotype (%) [4]: 15%
Population Mitochondria Different-Phenotype (%) [4]: 25%
Population Mitotic Cells (%) [4]: 43%
Population Normal (%) [4]: 98%
Population Pyknosed Nuclei (%) [4]: 19%
Population Tubulin-Different-Phenotype (%) [4]: 15%
Total Cell Count [4]: 83
Population Apoptotic (%) [5]: 88%
Population Fragmented Nuclei (%) [5]: 18%
Population Healthy Nuclei (%) [5]: 70%
Population Hoechst High Intensity Objects (%) [5]: 0%
Population Membrane Permeable-Phenotype (%) [5]: 6%
Population Mitochondria Different-Phenotype (%) [5]: 3%
Population Mitotic Cells (%) [5]: 11%
Population Normal (%) [5]: 99%
Population Pyknosed Nuclei (%) [5]: 10%
Population Tubulin-Different-Phenotype (%) [5]: 4%
Total Cell Count [5]: 333
Population Apoptotic (%) [6]: 66%
Population Fragmented Nuclei (%) [6]: 13%
Population Healthy Nuclei (%) [6]: 77%
Population Hoechst High Intensity Objects (%) [6]: 1%
Population Membrane Permeable-Phenotype (%) [6]: 5%
Population Mitochondria Different-Phenotype (%) [6]: 4%
Population Mitotic Cells (%) [6]: 33%
Population Normal (%) [6]: 98%
Population Pyknosed Nuclei (%) [6]: 9%
Population Tubulin-Different-Phenotype (%) [6]: 3%
Total Cell Count [6]: 192
Population Apoptotic (%) [7]: 71%
Population Fragmented Nuclei (%) [7]: 16%
Population Healthy Nuclei (%) [7]: 51%
Population Hoechst High Intensity Objects (%) [7]: 4%
Population Membrane Permeable-Phenotype (%) [7]: 16%
Population Mitochondria Different-Phenotype (%) [7]: 14%
Population Mitotic Cells (%) [7]: 28%
Population Normal (%) [7]: 95%
Population Pyknosed Nuclei (%) [7]: 31%
Population Tubulin-Different-Phenotype (%) [7]: 6%
Total Cell Count [7]: 211
Population Apoptotic (%) [8]: 46%
Population Fragmented Nuclei (%) [8]: 27%
Population Healthy Nuclei (%) [8]: 53%
Population Hoechst High Intensity Objects (%) [8]: 5%
Population Membrane Permeable-Phenotype (%) [8]: 18%
Population Mitochondria Different-Phenotype (%) [8]: 18%
Population Mitotic Cells (%) [8]: 53%
Population Normal (%) [8]: 94%
Population Pyknosed Nuclei (%) [8]: 18%
Population Tubulin-Different-Phenotype (%) [8]: 18%
Total Cell Count [8]: 73
Population Apoptotic (%) [9]: 85%
Population Fragmented Nuclei (%) [9]: 14%
Population Healthy Nuclei (%) [9]: 71%
Population Hoechst High Intensity Objects (%) [9]: 1%
Population Membrane Permeable-Phenotype (%) [9]: 5%
Population Mitochondria Different-Phenotype (%) [9]: 3%
Population Mitotic Cells (%) [9]: 14%
Population Normal (%) [9]: 98%
Population Pyknosed Nuclei (%) [9]: 13%
Population Tubulin-Different-Phenotype (%) [9]: 3%
Total Cell Count [9]: 414
Population Apoptotic (%) [10]: 83%
Population Fragmented Nuclei (%) [10]: 15%
Population Healthy Nuclei (%) [10]: 72%
Population Membrane Permeable-Phenotype (%) [10]: 7%
Population Mitochondria Different-Phenotype (%) [10]: 5%
Population Mitotic Cells (%) [10]: 16%
Population Pyknosed Nuclei (%) [10]: 12%
Population Tubulin-Different-Phenotype (%) [10]: 4%
Total Cell Count [10]: 248
Population Apoptotic (%) [11]: 71%
Population Fragmented Nuclei (%) [11]: 28%
Population Healthy Nuclei (%) [11]: 43%
Population Hoechst High Intensity Objects (%) [11]: 8%
Population Membrane Permeable-Phenotype (%) [11]: 17%
Population Mitochondria Different-Phenotype (%) [11]: 8%
Population Mitotic Cells (%) [11]: 28%
Population Normal (%) [11]: 91%
Population Pyknosed Nuclei (%) [11]: 28%
Population Tubulin-Different-Phenotype (%) [11]: 7%
Total Cell Count [11]: 206
Population Apoptotic (%) [12]: 84%
Population Healthy Nuclei (%) [12]: 42%
Population Membrane Permeable-Phenotype (%) [12]: 11%
Population Mitochondria Different-Phenotype (%) [12]: 30%
Population Mitotic Cells (%) [12]: 16%
Population Pyknosed Nuclei (%) [12]: 29%
Population Tubulin-Different-Phenotype (%) [12]: 13%
Total Cell Count [12]: 93
